Among the data in ChEMBL document CHEMBL2417436, “Synthesis and biological effects of novel 2-amino-3-(4-chlorobenzoyl)-4-substituted thiophenes as allosteric enhancers of the A1 adenosine receptor” (Eur J Med Chem, 2013) are fold change (FC) and inhibition values, retold here.

As a reminder, the inhibition is the share of the control response that was lost under treatment.

Assay [1] deals with T1, Adenosine receptor A1 (Homo sapiens) (UniProt P30542).
T1 sequence (whole entry): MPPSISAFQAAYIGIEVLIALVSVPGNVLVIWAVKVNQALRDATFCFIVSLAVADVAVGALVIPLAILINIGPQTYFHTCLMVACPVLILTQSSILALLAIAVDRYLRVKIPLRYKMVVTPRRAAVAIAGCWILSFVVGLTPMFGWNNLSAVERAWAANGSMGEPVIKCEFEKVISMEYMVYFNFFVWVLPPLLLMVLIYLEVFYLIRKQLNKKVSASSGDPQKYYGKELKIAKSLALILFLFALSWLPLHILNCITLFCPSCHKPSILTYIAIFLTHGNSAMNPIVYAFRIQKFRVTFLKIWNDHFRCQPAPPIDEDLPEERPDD
Nature of the assay: Allosteric enhancement of human adenosine A1 receptor expressed in CHO cells assessed as increase of [3H]CCPA Bmax at 10 uM after 90 mins. Type of assay: cell-based. Summed up:
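Saturation of [3H]CCPA (0.05–20 nM) on hA1CHO membranes in 50 mM Tris-HCl, pH 7.4, with or without compound at final 10 μM. Triplicate, 25 °C, 90 min. Nonspecific binding defined with 1 μM R-PIA. Filter-bound radioactivity counted. KD and Bmax fitted by weighted nonlinear least squares; Bmax shift versus control. Mean ± SEM, n=3.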

Assay [2] has as its target T2, Adenosine receptor A3 (Homo sapiens) (UniProt P0DMS8).
T2 sequence (whole entry): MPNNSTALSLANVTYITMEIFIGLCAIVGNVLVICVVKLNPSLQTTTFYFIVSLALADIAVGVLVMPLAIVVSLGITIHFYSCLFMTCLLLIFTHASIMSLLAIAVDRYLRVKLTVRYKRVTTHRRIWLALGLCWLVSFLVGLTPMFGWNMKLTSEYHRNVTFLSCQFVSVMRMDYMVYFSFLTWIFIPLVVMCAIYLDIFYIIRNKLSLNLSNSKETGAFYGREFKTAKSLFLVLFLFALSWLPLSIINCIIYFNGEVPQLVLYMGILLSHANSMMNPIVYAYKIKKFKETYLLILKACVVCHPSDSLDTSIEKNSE
Description: Displacement of [3H]MRE-3008-F20 from human adenosine A3 receptor expressed in CHO cells at 10 uM after 120 mins by scintillation counting. Background: Displacement assays read how much labelled ligand stays bound in the presence of the test substance.

In assay [3] the target is T1, Adenosine receptor A1 (Homo sapiens). Nature of the assay: Displacement of [3H]DPCPX from human adenosine A1 receptor expressed in CHO cells at 10 uM after 120 mins by scintillation counting.
For assay [4] the target is unchanged. Description: Allosteric enhancement of human adenosine A1 receptor expressed in CHO cells assessed as increase of CCPA Ki at 10 uM after 90 mins by [3H]DPCPX radioligand binding assay. The class given is cell-based. In short, it runs like this: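 hA1CHO membranes (50 mM Tris-HCl, pH 7.4, adenosine deaminase-treated). [3H]DPCPX 1 nM competed by CCPA (0.01 nM–1 μM) with or without test compound at 10 μM. Triplicate, 90 min at 25 °C. Nonspecific binding taken with 1 μM DPCPX. Filtration, then scintillation counting. Ki by Cheng–Prusoff. Shift = Ki(CCPA)/Ki(CCPA+enhancer). Mean ± SEM, n=3.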

Assay [5] has the same target. Description: Allosteric enhancement of human adenosine A1 receptor expressed in CHO cells assessed as inhibition of forskolin-induced cAMP production at 10 uM after 10 mins. The class given is functional, cell-based. Summed up: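 Whole hA1CHO cells (10⁶/mL) preincubated 10 min at 37 °C in phosphate buffer with adenosine deaminase (1.0 IU/mL) and Ro 20-1724 (0.5 mM). Compound alone at 10 μM for a further 10 min; forskolin 1 μM for 5 min. TCA stop, ether extraction, cAMP by [3H]-cAMP protein-binding competition assay. Expressed as pmol/10⁶ cells; mean ± SEM, three experiments.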

Assay [6] shares this target. Description: Allosteric enhancement of human adenosine A1 receptor expressed in CHO cells assessed as inhibition of CCPA-induced cAMP production at 100 nM after 10 mins. Type of assay: functional, cell-based. In short, it runs like this: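 Intact hA1CHO cells (10⁶/mL) in phosphate buffer with adenosine deaminase 1.0 IU/mL and Ro 20-1724 0.5 mM, preincubated 10 min at 37 °C. Compound 100 nM plus CCPA 1 pM added for 10 min, then forskolin 1 μM for 5 min. Stopped with cold 6% TCA, ether-extracted. cAMP measured by [3H]-cAMP competition with adrenal binding protein (4 °C, 150 min). pmol/10⁶ cells, mean ± SEM of three.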
(In general: cAMP levels reflect the balance of adenylyl cyclase and phosphodiesterase activity.)

Assay [7] deals with Adenosine receptor A2a (Homo sapiens) (UniProt P29274). Description: Displacement of [3H]ZM 241385 from human adenosine A2A receptor expressed in CHO cells at 10 uM after 60 mins by scintillation counting. The class given is cell-based. In short, it runs like this: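 hA2ACHO membranes in 50 mM Tris HCl, 10 mM MgCl2, pH 7.4, 4 °C for 60 min. [3H]ZM 241385 given as 1 nM in methods and 2 nM in table footnote. Compound at 10 μM from 100-fold DMSO stock, 1% DMSO final. Nonspecific binding with 1 μM ZM 241385. Filtration and scintillation counting. Percent inhibition of control specific binding, ±SEM, n=3.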
Chain of Adenosine receptor A2a (Homo sapiens) (P29274 whole entry): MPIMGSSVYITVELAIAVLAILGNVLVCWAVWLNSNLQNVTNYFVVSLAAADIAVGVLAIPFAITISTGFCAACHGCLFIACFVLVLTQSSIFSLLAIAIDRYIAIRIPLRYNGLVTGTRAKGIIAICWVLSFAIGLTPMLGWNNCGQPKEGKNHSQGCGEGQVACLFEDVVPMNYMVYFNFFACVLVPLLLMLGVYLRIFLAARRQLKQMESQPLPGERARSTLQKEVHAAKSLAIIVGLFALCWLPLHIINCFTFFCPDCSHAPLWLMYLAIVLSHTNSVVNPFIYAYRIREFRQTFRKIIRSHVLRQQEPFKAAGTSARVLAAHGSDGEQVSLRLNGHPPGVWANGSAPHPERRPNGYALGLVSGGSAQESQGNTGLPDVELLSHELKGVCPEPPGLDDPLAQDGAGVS

For the molecule `Nc1sc(-c2ccccc2)c(CN(C2CCCCC2)C2CCCCC2)c1C(=O)c1ccc(Cl)cc1`, the results for the fold change (FC) in assay [1] and in assay [4] were 3.5 and 3.2, respectively. Also, the inhibition in assay [2] turned out to be 7%; in assay [3], 6%; in assay [5], 31%; in assay [6] it was 28%; in assay [7], 1%.

Regarding `Nc1scc(CN2CCn3c(cc4cc(F)ccc43)C2)c1C(=O)c1ccc(Cl)cc1`, the values for the fold change (FC) in assay [1] and in assay [4] were 8.2 and 7.2, respectively. For the same molecule, the inhibition is 5% in assay [2]; 0% in assay [3]; 69% in assay [5]; 65% in assay [6]; 2% in assay [7].

Take `CCN(CC)Cc1c(-c2ccccc2)sc(N)c1C(=O)c1ccc(Cl)cc1`: the fold change (FC) came to 2.8 in assay [1] and 2.4 in assay [4]. The inhibition in assay [2] is 9%; in assay [3], 1%; in assay [5] it was 25%; in assay [6], 27%; in assay [7], 5%.

Turning to `CCCCN(C)Cc1c(-c2ccccc2)sc(N)c1C(=O)c1ccc(Cl)cc1`, the fold change (FC) in assay [1] and in assay [4] was 1.1 each time. In addition, the inhibition stood at 5% in assay [2]; 1% in assay [3]; 5% in assay [5]; 12% in assay [6]; 1% in assay [7].

Consider `Nc1scc(CN2CCc3[nH]c4ccc(Cl)cc4c3C2)c1C(=O)c1ccc(Cl)cc1`, for which the fold change (FC) is 1.2 in assay [1] and 1.1 in assay [4]. The inhibition in assay [2] is 1%; in assay [3] it was 2%; in assay [5], 8%; in assay [6] it was 13%; in assay [7], 1%.

Regarding `CC(C)c1ccc(OCc2csc(N)c2C(=O)c2ccc(Cl)cc2)cc1`, the fold change (FC) was found to be 1.8 in assay [1] and 1.5 in assay [4]. Also, the inhibition in assay [2] was 9%; in assay [3] it was 3%; in assay [5], 15%; in assay [6], 18%; in assay [7], 1%.

In the case of `Cn1c2c(c3cc(Cl)ccc31)CN(Cc1csc(N)c1C(=O)c1ccc(Cl)cc1)CC2`, the fold change (FC) in assay [1] was found to be 2.8; in assay [4] it was 2.6. Further, the inhibition is 1% in assay [2]; 1% in assay [3]; 24% in assay [5]; 28% in assay [6]; 0% in assay [7].

Turning to `CC(C)N(Cc1c(Br)sc(N)c1C(=O)c1ccc(Cl)cc1)C(C)C`, the fold change (FC) in assay [1] is 1.5; in assay [4] it was 1.4. For the same molecule, the inhibition in assay [2] was determined as 3%; in assay [3] it was 1%; in assay [5] it was 12%; in assay [6] it was 14%; in assay [7], 1%.

For `Nc1scc(COc2ccc(F)cc2)c1C(=O)c1ccc(Cl)cc1`, the fold change (FC) in assay [1] and in assay [4] was 1.2 in each case. For the same molecule, the inhibition in assay [2] stood at 8%; in assay [3] it was 1%; in assay [5] it was 10%; in assay [6], 15%; in assay [7], 1%.

On to `CN(Cc1csc(N)c1C(=O)c1ccc(Cl)cc1)c1ccc(F)cc1`, for which the fold change (FC) in assay [1] came out at 3.2; in assay [4] it was 3.4. The inhibition in assay [2] was 4%; in assay [3], 3%; in assay [5], 28%; in assay [6], 26%; in assay [7], 2%.

Consider `Nc1scc(CN2CCC3(CC2)Oc2cccc(F)c2O3)c1C(=O)c1ccc(Cl)cc1`, for which the figures for the fold change (FC) in assay [1] and in assay [4] were 6.5 and 6.3, respectively. Besides, the inhibition in assay [2] worked out at 7%; in assay [3] it was 1%; in assay [5], 56%; in assay [6] it was 52%; in assay [7], 1%.

`Cc1ccc(OCc2csc(N)c2C(=O)c2ccc(Cl)cc2)cc1`: the fold change (FC) in assay [1] came out at 1.3; in assay [4], 1.4. The inhibition amounted to 11% in assay [2]; 5% in assay [3]; 11% in assay [5]; 16% in assay [6]; 1% in assay [7].

With `CN(Cc1csc(N)c1C(=O)c1ccc(Cl)cc1)c1ccc(C(F)(F)F)cc1`, the fold change (FC) was 3.2 in assay [1] and 2.8 in assay [4]. For the same molecule, the inhibition in assay [2] is 4%; in assay [3] it was 3%; in assay [5], 29%; in assay [6], 31%; in assay [7], 0%.

As to `CN(Cc1ccccc1)Cc1c(-c2ccccc2)sc(N)c1C(=O)c1ccc(Cl)cc1`, the fold change (FC) in assay [1] and in assay [4] was 1.1 throughout. Besides, the inhibition worked out at 6% in assay [2]; 1% in assay [3]; 4% in assay [5]; 11% in assay [6]; 3% in assay [7].

For `COc1ccc2c(c1)cc1n2CCN(Cc2csc(N)c2C(=O)c2ccc(Cl)cc2)C1`, the values for the fold change (FC) in assay [1] and in assay [4] were 4.8 and 3.7, respectively. The inhibition in assay [2] is 6%; in assay [3] it was 1%; in assay [5], 43%; in assay [6], 41%; in assay [7], 0%.

Consider `Nc1scc(CN2CCc3[nH]c4ccccc4c3C2)c1C(=O)c1ccc(Cl)cc1`, for which the fold change (FC) in assay [1] and in assay [4] was 1 each time. The inhibition was determined as 1% in assay [2]; 0% in assay [3]; 3% in assay [5]; 11% in assay [6]; 1% in assay [7].

Regarding `CN(Cc1csc(N)c1C(=O)c1ccc(Cl)cc1)c1ccccc1`, the fold change (FC) in assay [1] came to 2.4; in assay [4], 2.2. The inhibition in assay [2] stood at 9%; in assay [3], 1%; in assay [5] it was 18%; in assay [6] it was 16%; in assay [7] it was 1%.

`CC(C)(C)c1ccc2c(c1)OC1(CCN(Cc3csc(N)c3C(=O)c3ccc(Cl)cc3)CC1)O2`: the values for the fold change (FC) in assay [1] and in assay [4] were 6.3 and 6, respectively. Also, the inhibition in assay [2] turned out to be 12%; in assay [3] it was 1%; in assay [5], 51%; in assay [6], 55%; in assay [7] it was 0%.

Consider `Cc1sc(N)c(C(=O)c2cccc(C(F)(F)F)c2)c1C`, for which the fold change (FC) in assay [1] was found to be 1.3; in assay [4], 1.6. Besides, the inhibition in assay [3] stood at 0%; in assay [5], 18%; in assay [6] it was 20%; in assay [7] it was 0%.
